Published values collected from several papers.
Each line is one published result; the experiments were not run side by side.
Target: Protein kinase C theta type (PRKCQ, Homo sapiens, UniProt Q04759)

The remaining binding of `c1cnn2ncc(-c3ccnc(N4CCC45COC5)n3)c2c1` is reported as 86% (binding; 1 µM).
`C=CC(=O)N1CCC(C(=O)NCC(=O)N2CCN(c3nc(-c4cnc(N)nc4C(F)F)nc(N4CCOCC4)n3)CC2)CC1` gave a remaining binding of 83% (binding, competition with immobilised ligand; 1 µM).
The remaining binding of `O=C(NCCCN1CCOCC1)c1ccc(Nc2nccc(-c3cc4ccccc4s3)n2)cc1` is reported as 100% (binding, competition with immobilised ligand; 1 µM).
The remaining binding of `CC1CCCN1c1nccc(-c2cnn3ncccc23)n1` (stereo not shown) is reported as 100% (binding; 1 µM).
With `COc1cnc(Nc2cccc(S(N)(=O)=O)c2)nc1N1CCN(c2ccccc2)CC1` the remaining binding was 94% (binding, competition with immobilised ligand; 1 µM).
The remaining binding of `CCN1CCN(Cc2ccc(C(=O)Nc3ccc(C)c(Oc4ccc5c(c4)CC(=O)N5)c3)cc2C(F)(F)F)CC1` is reported as 100% (binding, competition with immobilised ligand; 1 µM).
`CS(=O)(=O)N1CCCC(NC(=O)[C@H](CCC2CCCCC2)NC(=O)c2ccc(CNC(=O)c3cnc4ccccn34)cc2)C1` (stereo partly shown) gave a remaining binding of 97% (cell-free assay, competition with immobilised ligand; 0.1 µM).
With `Cc1cnn2ncc(-c3ccnc(N(C)C)n3)c2c1` the remaining binding was 99% (binding; 1 µM).
The remaining binding of `O=C(Nc1ccc(Oc2ccc(F)cc2)cc1)N1CCc2ncccc2[C@H]1c1ccc(F)cc1` is reported as 95% (cell-free assay, competition with immobilised ligand; 1 µM).
`C[C@H]1CCN(c2nccc(-c3cnn4ncccc34)n2)C1` gave a remaining binding of 100% (binding; 1 µM).
The remaining binding of `COc1ccc2c(c1)O[C@@H](c1ccc(OC)c(OC)c1)C[C@H]2NC(=O)C1(c2ccc3c(c2)OC(F)(F)O3)CC1` is reported as 98% (cell-free assay, competition with immobilised ligand; 1 µM).
`CN(C)c1nccc(-c2cnc3ncccn23)n1` gave a remaining binding of 75% (binding; 1 µM).
With `C[C@@H]1CN(c2cc(-c3nn(C)c4ccc(OC5(C)CC5)cc34)ncn2)C[C@H](C)O1` the remaining binding was 91% (cell-free assay, competition with immobilised ligand; 1 µM).
`CN(C)c1nccc(-c2cnn3ncccc23)n1` has a remaining binding of 88% (binding; 1 µM).
`O=C(NCC1CCOCC1)c1n[nH]cc1NC(=O)c1c(F)cccc1F` has a remaining binding of 100% (binding, competition with immobilised ligand; 1 µM).
`FC(F)(F)Oc1cccc(-c2cnc3ccc(-c4ccncc4)nn23)c1` gave a remaining binding of 85% (cell-free assay, competition with immobilised ligand; 5 µM).
The remaining binding of `Cc1c(NC(=O)c2cc(C(N)=O)nc3cc(F)ccc23)c(C(F)(F)F)nn1Cc1ccc(C#N)cc1` is reported as 80% (cell-free assay, competition with immobilised ligand; 1 µM).
With `N[C@H]1CCN(c2nccc(-c3cnn4ncccc34)n2)C1` the remaining binding was 74% (binding; 1 µM).
`CN(C)CC#Cc1ccc(OCCCc2sc(N3CCc4cccc(C(=O)Nc5nc6ccccc6s5)c4C3)nc2C(=O)O)c(F)c1` gave a remaining binding of 92% (cell-free assay, competition with immobilised ligand; 1 µM).
For `O=C(c1ccc(Nc2nccc(-c3cc4ccccc4s3)n2)cc1)N1CCC(N2CCCC2)CC1`, the remaining binding was 56% (binding, competition with immobilised ligand; 1 µM).
With `CCOCCn1cc(C(=O)Nc2ccc(-n3nc(-c4cccnc4)cc3C(F)(F)F)cn2)ccc1=O` the remaining binding was 73% (cell-free assay, competition with immobilised ligand; 1 µM).
`O=C(c1ccc(Nc2ncc(Cl)c(-c3cc4ccccc4s3)n2)cc1)N1CCC(N2CCCC2)CC1` has a remaining binding of 23% (binding, competition with immobilised ligand; 1 µM).
